Legend:
PSMA [1] = target: T1, PSMA (Homo sapiens, UniProt Q04609); assay: PSMA inhibition assay; format: biochemical
PSMA [2] = target: T1, PSMA; assay: Reversibility assay; format: biochemical
[3] = system: mice bearing CWR22Rv1 tumor xenografts; assay: Ex vivo biodistribution in CWR22Rv1 tumor-bearing mice; details: indicated by insignificant bone uptake
Summary of the method: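 Male athymic NCr-nu/nu mice carried CWR22Rv1 xenografts (about 10^6 cells in 50/50 complete medium/matrigel, right shoulder), used 4–5 weeks after implantation. Under isoflurane, HPLC-purified radiotracer (35–40 μCi in saline) was given by tail vein. For blocking, 250 μg of the PSMA inhibitor in saline was given 1 h before tracer, 4 h group only. Mice were euthanized at 1 h or 4 h, n = 4. Blood was taken by cardiac puncture; organs were weighed and gamma-counted. %ID/g was calculated against standards; two-tailed t-test, p<0.05.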

T1 sequence (Q04609 whole entry): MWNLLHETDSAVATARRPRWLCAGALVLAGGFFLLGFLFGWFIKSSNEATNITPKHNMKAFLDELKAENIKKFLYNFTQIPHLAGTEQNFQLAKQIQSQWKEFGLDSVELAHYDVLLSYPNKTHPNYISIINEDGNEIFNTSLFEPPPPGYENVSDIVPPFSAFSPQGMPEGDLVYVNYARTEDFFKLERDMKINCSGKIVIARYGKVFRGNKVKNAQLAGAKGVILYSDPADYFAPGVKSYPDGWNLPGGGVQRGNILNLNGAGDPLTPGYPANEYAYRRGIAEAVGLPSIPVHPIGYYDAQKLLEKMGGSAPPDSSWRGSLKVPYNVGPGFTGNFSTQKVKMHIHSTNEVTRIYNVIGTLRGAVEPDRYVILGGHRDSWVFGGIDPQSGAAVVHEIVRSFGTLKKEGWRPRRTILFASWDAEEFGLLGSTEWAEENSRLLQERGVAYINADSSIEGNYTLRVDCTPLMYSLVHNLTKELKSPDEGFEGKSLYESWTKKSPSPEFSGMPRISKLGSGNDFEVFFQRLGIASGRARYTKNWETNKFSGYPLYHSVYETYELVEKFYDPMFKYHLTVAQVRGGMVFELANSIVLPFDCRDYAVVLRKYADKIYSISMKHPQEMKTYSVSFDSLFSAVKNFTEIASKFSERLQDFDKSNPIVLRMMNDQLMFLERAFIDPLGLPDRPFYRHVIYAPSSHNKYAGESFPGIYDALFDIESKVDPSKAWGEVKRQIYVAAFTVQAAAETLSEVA

IC50 (PSMA [1]) [nM]	Compound	Mode of binding to PSMA (PSMA [2])	Defluorination in vivo [3]
19	NCCCCCC(=O)N[C@@H](CCC(=O)N[C@H](CCCOP(=O)(O)NC(CCC(=O)O)C(=O)O)C(=O)O)C(=O)O (stereo partly drawn) [compound 3, 2-(((S)-((4R)-4-(4-(6-aminohexanamido)-4-carboxybutanamido)-4-carboxybut-oxy) (hydroxy)phosphoryl)amino)pentanedioic acid]	irreversible	
	O=C(O)CCC(NP(=O)(O)OCCC[C@@H](NC(=O)CC[C@H](NC(=O)CCCCCNC(=O)c1ccc(F)cc1)C(=O)O)C(=O)O)C(=O)O (stereo partly drawn) [compound 5, 2-(((S)-((4R)-4-carboxy-4-(4-carboxy-4-(6-(4-fluorobenzamido)hexanamido)butanamido)butoxy)(hydroxy)phosphoryl)amino) pentanedioic acid]	irreversible	no defluorination

— publication PMC4624265 (Nuclear medicine and biology, 2015)
